Data taken from article PMC4857762 (Journal of pharmaceutical sciences, 2016).

Legend:
in vitro [1] = details: male, mouse, tissue homogenate, pH 6
in vitro [2] = details: male, BPHL knock-out, mouse, tissue homogenate, pH 6
pepsin = pepsin (Sus scrofa, UniProt P00791); test: Hydrolysis in pH 1.2 SGF with pepsin; format: in vitro ADME; details: 37 °C, stable = no decrease in area by HPLC after 2 h
pancreatin = test: Hydrolysis in buffers / SIF with pancreatin; format: in vitro ADME
Caco-2 cell homogenates = test: Hydrolysis in Caco-2 cell homogenates; format: in vitro ADME, Human; details: Caco-2 Cell homogenates (pH 6.0), 500 μg/mL protein, 37 °C
HepG2 cell homogenates = test: Hydrolysis in HepG2 cell homogenates; format: in vitro ADME, human; details: HepG2 Cell homogenates (pH 6.0), 500 μg/mL protein, 37 °C
hPEPT1 = biological target: T1, hPEPT1 (Homo sapiens, UniProt P46059); test: Uptake in Xenopus laevis oocytes expressing hPEPT1; format: cell-based; details: 50 μM, pH 6.0, 30 min, room temperature
T1 sequence (P46059 1-708): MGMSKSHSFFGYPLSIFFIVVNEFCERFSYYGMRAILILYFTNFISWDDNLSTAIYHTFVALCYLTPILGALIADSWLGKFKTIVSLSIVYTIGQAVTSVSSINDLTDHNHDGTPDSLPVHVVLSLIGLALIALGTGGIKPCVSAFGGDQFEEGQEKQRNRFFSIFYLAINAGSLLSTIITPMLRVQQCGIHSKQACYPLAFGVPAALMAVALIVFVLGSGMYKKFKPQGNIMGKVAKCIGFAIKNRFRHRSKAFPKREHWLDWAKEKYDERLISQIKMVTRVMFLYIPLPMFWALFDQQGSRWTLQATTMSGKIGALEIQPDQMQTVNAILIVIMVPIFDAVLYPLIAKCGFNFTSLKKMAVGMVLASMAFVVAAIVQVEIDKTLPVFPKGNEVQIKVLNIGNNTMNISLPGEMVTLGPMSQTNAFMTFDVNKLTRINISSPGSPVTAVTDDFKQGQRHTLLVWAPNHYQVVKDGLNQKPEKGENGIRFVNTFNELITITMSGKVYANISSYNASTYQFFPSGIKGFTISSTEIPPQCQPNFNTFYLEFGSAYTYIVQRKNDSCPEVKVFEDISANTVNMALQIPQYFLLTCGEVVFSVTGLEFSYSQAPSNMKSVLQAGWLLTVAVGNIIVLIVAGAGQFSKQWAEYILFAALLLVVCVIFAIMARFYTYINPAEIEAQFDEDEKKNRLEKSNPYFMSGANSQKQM
In short: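 Oocytes injected with hPEPT1 cRNA, with water-injected oocytes as controls. Uptake at room temperature, pH 6.0, in modified Barth's solution (96 mM NaCl, 10 mM HEPES), 50 μM for 30 min; time course up to 3 h; 50–5000 μM for 3 h. Gly-Sar (1, 20 mM) competition expressed as % of uptake without Gly-Sar. Mean ± SEM, 8–13 experiments.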

Caco-2 cells = test: Intracellular accumulation into Caco-2 cells after transport study; format: in vitro ADME, Human; details: Caco-2 cell lysate after 2 h transport study with the prodrug
[3] = test system: Wild-type mice intestinal tissue homogenates; details: mouse, tissue homogenate, pH 6
[4] = test system: BPHL knock-out mice intestinal tissue homogenates; details: mouse, tissue homogenate, pH 6
[5] = Chemical stability in buffers at 37 °C
Caco-2 cell monolayers = test: Transepithelial transport across Caco-2 cell monolayers; details: AP-BL
mouse jejunum = test: In situ single-pass intestinal perfusion; details: mouse proximal jejunum, 0.1 mM, pH 6.0
[6] = given as the ethyl ester prodrug oseltamivir; cited from earlier work
[7] = In situ single-pass intestinal perfusion; details: male, BALB/c, mouse, other: in situ single-pass intestinal (jejunal) perfusion, pH 6

Chain of pepsin (P00791 60-385): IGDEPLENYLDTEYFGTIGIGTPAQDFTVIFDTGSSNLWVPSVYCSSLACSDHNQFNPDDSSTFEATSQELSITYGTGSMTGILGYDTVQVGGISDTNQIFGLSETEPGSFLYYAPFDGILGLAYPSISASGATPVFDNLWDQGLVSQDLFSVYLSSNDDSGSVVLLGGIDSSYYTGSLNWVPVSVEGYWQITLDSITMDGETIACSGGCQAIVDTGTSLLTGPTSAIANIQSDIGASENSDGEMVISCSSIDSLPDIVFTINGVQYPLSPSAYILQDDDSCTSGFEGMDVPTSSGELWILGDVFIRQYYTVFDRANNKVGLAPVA

## CC(C)[C@H](N)C(=O)OCCOCn1cnc2c(=O)[nH]c(N)nc21 [valacyclovir]
In vitro [1]
  half-life: 1.58 h
In vitro [2]
  half-life: 3.12 h

## CCC(CC)O[C@@H]1C=C(C(=O)O)C[C@H](NC(=N)N)[C@H]1NC(C)=O [GOC]
pepsin
  Half-life (t1/2): stable ^b
pancreatin; pH 4.5 Acetate buffer with pancreatin
  Half-life (t1/2): stable ^b
pancreatin; pH 5.5 Acetate buffer with pancreatin
  Half-life (t1/2): stable ^b
pancreatin; pH 6.0 MES buffer with pancreatin
  Half-life (t1/2): stable ^b
pancreatin; pH 6.8 SIF with pancreatin
  Half-life (t1/2): stable ^b
Caco-2 cell homogenates
  Half-life (t1/2): stable ^b
HepG2 cell homogenates
  Half-life (t1/2): stable ^b
hPEPT1
  Uptake in hPEPT1 cRNA-injected oocytes versus water-injected control oocytes: no increase in uptake
Caco-2 cells
  Amount in cells (share of accumulated species after GOC-ISP-Val transport study): 49.2%
[3]
  Half-life (t1/2): stable ^b
[4]
  Half-life (t1/2): stable ^b
[5]; pH 1.2 SGF without pepsin, 0.2 mM, stable = no decrease in area by HPLC after 2 h
  Half-life (t1/2): stable ^b
[5]; pH 4.5 Acetate buffer
  Half-life (t1/2): stable ^b
[5]; pH 5.5 Acetate buffer
  Half-life (t1/2): stable ^b
[5]; pH 6.0 MES buffer
  Half-life (t1/2): stable ^b
[5]; pH 7.4 Phosphate buffer
  Half-life (t1/2): stable ^b
Caco-2 cell monolayers; apical pH 6.0 / basolateral pH 7.4, 37 °C
  Apparent permeability (Papp): 7.98±4.61 x 10^−7 cm/s
Mouse jejunum
  Effective permeability (Peff): approximately zero

## CCC(CC)O[C@@H]1C=C(C(=O)O)C[C@H](N)[C@H]1NC(C)=O [oseltamivir carboxylate]
[6]
  Oral bioavailability: about 80%

## COCCc1ccc(OCC(O)CNC(C)C)cc1 (centres unmarked) [metoprolol]
Caco-2 cell monolayers; 0.2 mM
  Papp relative to that of the prodrug GOC-ISP-Val: 1.7 times higher
[7]
  Papp at 1.5 h, 0.1 mM: 53.8 ± 16.8 ×10⁻⁶ cm/s
